Legend:
[1] = In vitro metabolism by human liver microsomes; format: in vitro ADME; details: S9229 incubation, relative to S9229 at time = 0
[2] = Pharmacokinetics of S9229 in rats, single iv or oral dose; format: in vivo, Sprague-Dawley rats; details: for AUC(0-t) / Cmax / Tmax / Vd / clearance / half-life / bioavailability: Sprague-Dawley, rat, plasma; for AUC0-24hr Ratio / Cmax Ratio: vs 10 mg/kg dose
Procedure, shortened: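 Sprague-Dawley rats, 4/sex, received a 1 mg/kg bw IV bolus in 1% ethanol in saline, with tail-vein sampling from 2 min to 8 h. Oral groups (3/sex/group) were gavaged once with 10, 30 or 100 mg/kg bw in 1% methylcellulose and sampled from 15 min to 24 h. Plasma was assayed for parent and metabolites.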

[3] = Toxicokinetics of S9229 in the 28-day rat study; format: in vivo, Sprague-Dawley rats; details: vs 10 mg/kg dose
[4] = oral gavage 10 mg/kg bw, female
[5] = oral gavage 30 mg/kg bw, female
[6] = oral gavage 100 mg/kg bw, female

Compound: COC[C@@H](CC(C)C)NC(=O)c1ccc(C)c(C)c1 [S9229, (R)-N-(1-methoxy-4-methylpentan-2-yl)-3,4-dimethylbenzamide]
- % MS (EIC) Peak Area ([1]; 10 min): 86.9%
- % MS (EIC) Peak Area ([1]; 20 min): 70.6%
- % MS (EIC) Peak Area ([1]; 60 min): ~22.6%
- AUC(0-t) ([2]; female, iv, 1 mg/kg): 1730 ± 376 ng·h/mL
- Cmax ([2]; female, iv, 1 mg/kg): 3940 ± 1070 ng/mL
- Tmax ([2]; female, iv, 1 mg/kg): 1.8 min
- Vd ([2]; female, iv, 1 mg/kg): 2.82 L/kg
- clearance ([2]; female, iv, 1 mg/kg): 7.9 mL/min/kg
- half-life ([2]; female, iv, 1 mg/kg): 260 ± 99 min
- bioavailability ([2]; female, po): 0.09 to 0.1%
- AUC(0-t) ([2]; female, po, 10 mg/kg): 15.2 ± 11.2 ng·h/mL
- Cmax ([2]; female, po, 10 mg/kg): 10.5 ± 13.9 ng/mL
- Tmax ([2]; female, po, 10 mg/kg): 15 min
- bioavailability ([2]; female, po, 10 mg/kg): 0.09%
- half-life ([2]; female, po, 10 mg/kg): 57.6 ± 18 min
- AUC(0-t) ([2]; female, po, 30 mg/kg): 49.5 ± 31.7 ng·h/mL
- Cmax ([2]; female, po, 30 mg/kg): 55.4 ± 43.9 ng/mL
- Tmax ([2]; female, po, 30 mg/kg): 15 min
- bioavailability ([2]; female, po, 30 mg/kg): 0.1%
- half-life ([2]; female, po, 30 mg/kg): 109 ± 127 min
- AUC(0-t) ([2]; female, po, 100 mg/kg): 175 ± 169 ng·h/mL
- Cmax ([2]; female, po, 100 mg/kg): 102 ± 124 ng/mL
- Tmax ([2]; female, po, 100 mg/kg): 100 min
- bioavailability ([2]; female, po, 100 mg/kg): 0.1%
- half-life ([2]; female, po, 100 mg/kg): 61.8 ± 19.2 min
- ratio of female/male AUC0-24hr ([2]; iv 1 mg/kg): 1.02
- ratio of female/male Cmax ([2]; iv 1 mg/kg): 1.08
- CL as % of hepatic blood flow ([2]; iv, females): 14.4%
- CL as % of hepatic blood flow ([2]; iv, males): 13.9%
- AUC(0-t) ([2]; male, iv, 1 mg/kg): 1690 ± 416 ng·h/mL
- Cmax ([2]; male, iv, 1 mg/kg): 3650 ± 1180 ng/mL
- Tmax ([2]; male, iv, 1 mg/kg): 1.8 min
- Vd ([2]; male, iv, 1 mg/kg): 3.47 L/kg
- clearance ([2]; male, iv, 1 mg/kg): 7.65 mL/min/kg
- half-life ([2]; male, iv, 1 mg/kg): 323 ± 130 min
- bioavailability ([2]; male, po): 0.04 to 0.1%
- AUC(0-t) ([2]; male, po, 10 mg/kg): 11.3 ± 10 ng·h/mL
- Cmax ([2]; male, po, 10 mg/kg): 19.4 ± 24 ng/mL
- Tmax ([2]; male, po, 10 mg/kg): 15 min
- bioavailability ([2]; male, po, 10 mg/kg): 0.07%
- half-life ([2]; male, po, 10 mg/kg): 82.8 ± 76.8 min
- AUC(0-t) ([2]; male, po, 30 mg/kg): 20.6 ± 3.7 ng·h/mL
- Cmax ([2]; male, po, 30 mg/kg): 11.9 ± 0.6 ng/mL
- Tmax ([2]; male, po, 30 mg/kg): 15 min
- bioavailability ([2]; male, po, 30 mg/kg): 0.04%
- half-life ([2]; male, po, 30 mg/kg): 107 ± 41.4 min
- AUC(0-t) ([2]; male, po, 100 mg/kg): 175 ± 57.8 ng·h/mL
- Cmax ([2]; male, po, 100 mg/kg): 52.3 ± 12 ng/mL
- Tmax ([2]; male, po, 100 mg/kg): 49.8 min
- bioavailability ([2]; male, po, 100 mg/kg): 0.1%
- half-life ([2]; male, po, 100 mg/kg): 134 ± 65.4 min
- AUC0-24hr Ratio [2, 4]: 1
- Cmax Ratio [2, 4]: 1
- AUC0-24hr Ratio ([2]; oral gavage 10 mg/kg bw, male): 1
- Cmax Ratio ([2]; oral gavage 10 mg/kg bw, male): 1
- AUC0-24hr Ratio [2, 5]: 3.26
- Cmax Ratio [2, 5]: 5.28
- AUC0-24hr Ratio ([2]; oral gavage 30 mg/kg bw, male): 1.82
- Cmax Ratio ([2]; oral gavage 30 mg/kg bw, male): 0.61
- AUC0-24hr Ratio [2, 6]: 11.5
- Cmax Ratio [2, 6]: 9.68
- AUC0-24hr Ratio ([2]; oral gavage 100 mg/kg bw, male): 15.5
- Cmax Ratio ([2]; oral gavage 100 mg/kg bw, male): 2.70
- AUC0-24hr Ratio ([3]; Day 1, 10 mg/kg bw, F): 1
- Cmax Ratio ([3]; Day 1, 10 mg/kg bw, F): 1
- AUC0-24hr Ratio ([3]; Day 1, 10 mg/kg bw, M): 1
- Cmax Ratio ([3]; Day 1, 10 mg/kg bw, M): 1
- AUC0-24hr Ratio ([3]; Day 1, 30 mg/kg bw, F): 1.11
- Cmax Ratio ([3]; Day 1, 30 mg/kg bw, F): 0.55
- AUC0-24hr Ratio ([3]; Day 1, 30 mg/kg bw, M): 6.62

Reference: PMC5616206 (Toxicology Reports, 2016)
